Test results reported in ChEMBL document CHEMBL5550195, “Synthesis and in vitro evaluation of novel amino-phenylmethylene-imidazolone 5-HT2A receptor antagonists” (RSC Med Chem, 2024).
Calls of active or inactive are those of the source. The calls are words filed in the database; no cut-off is given here.

Tests used:
[1] = molecular target: T1, 5-hydroxytryptamine receptor 2A (Homo sapiens, UniProt P28223); experiment: Displacement of [3H] Ketanserin from 5HT2A receptor (unknown origin) at 10 uM incubated for 0.5 hrs by microbeta2 plate reader assay relative to control; details: for inhibition: filed as antagonist
In short: (§1)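 Filtration binding on 5-HT2A membranes. Serially diluted compound, with ketanserin as reference, was mixed with membrane and [3H]ketanserin, with separate nonspecific-binding wells, and shaken at 300 rpm. Mixtures were filtered through PEI-soaked GF filter plates and washed 4× with cold buffer. Filters were dried 1 h at 50 °C and bound 3H was counted by scintillation. IC50 came from dose-response fits and Ki was also reported; the top dose was 10000 nM.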

[2] = Kinetic solubility of compound in PBS at pH 7.4 incubated for 2 hrs in shaker by LC-MS/MS analysis; assay type: physicochemical; details: read-out: Kinetic_solubility
In short: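 Compound from 10 mM DMSO stock was added in duplicate to pH 7.4 PBS, 30 µL into 970 µL, and stirred/shaken at 1100 rpm for 2 h at room temperature. The mixture was vacuum filtered and the filtrate diluted in methanol/DMSO. Quantification was by LC-MS/MS (positive ESI, MRM) against 3 µM standards, with progesterone as positive control. The assay upper limit was 300 µM.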

[3] = molecular target: T1, 5-hydroxytryptamine receptor 2A; experiment: Displacement of [3H] Ketanserin from 5HT2A receptor (unknown origin) incubated for 0.5 hrs by microbeta2 plate reader assay; in short: as §1
[4] = molecular target: T1, 5-hydroxytryptamine receptor 2A; experiment: Antagonist activity at 5-HT2A receptor (unknown origin) assessed as inhibition of 5-HT stimulated IP1 production at 10 uM incubated for 1 hr by HTRF method relative to control; assay type: functional; set-up: scale not given: the % may be the effect or the level left; details: filed as antagonist
In short: (§2)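 IP-One HTRF immunoassay for 5-HT2A Gαq signalling. Cells were seeded at 7,500 per well and given varying doses of compound. The agonist-mode reference was serotonin and the antagonist-mode reference was methiothepin. Incubation was 1 h at 37 °C, then lysis with d2-labelled IP1 and terbium cryptate anti-IP1 antibody for 1 h at room temperature. Fluorescence was read at 615/665 nm. IP1 was quantified against a 9-point standard curve, 4-fold from 7,700 nM, run in duplicate. Values came from log(inhibitor) vs response, variable-slope fit.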

[5] = molecular target: T1, 5-hydroxytryptamine receptor 2A; experiment: Agonist activity at 5-HT2A receptor (unknown origin) assessed as IP1 accumulation at 0.0004 to 10 uM incubated for 1 hr by HTRF method; assay type: functional; details: dose 0.0004-10 µM; in short: as §2
[6] = molecular target: T1, 5-hydroxytryptamine receptor 2A; experiment: Antagonist activity at 5-HT2A receptor (unknown origin) assessed as inhibition of 5-HT stimulated IP1 production incubated for 1 hr by HTRF method; assay type: functional; in short: as §2

T1 sequence (P28223 whole entry): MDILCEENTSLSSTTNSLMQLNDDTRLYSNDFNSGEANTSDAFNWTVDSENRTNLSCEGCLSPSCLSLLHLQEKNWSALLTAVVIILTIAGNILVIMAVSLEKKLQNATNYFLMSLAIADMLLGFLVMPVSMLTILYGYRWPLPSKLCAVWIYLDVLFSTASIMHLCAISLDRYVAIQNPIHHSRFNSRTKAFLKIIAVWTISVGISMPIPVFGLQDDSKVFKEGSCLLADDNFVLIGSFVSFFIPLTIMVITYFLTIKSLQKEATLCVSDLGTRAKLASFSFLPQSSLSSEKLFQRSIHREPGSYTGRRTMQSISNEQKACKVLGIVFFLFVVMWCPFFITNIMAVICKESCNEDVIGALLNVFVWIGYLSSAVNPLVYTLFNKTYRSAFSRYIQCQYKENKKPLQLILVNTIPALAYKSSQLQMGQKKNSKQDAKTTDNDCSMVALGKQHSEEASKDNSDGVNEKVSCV

Compound | Activity [1] | solubility kinetic at 2 h [2] [µM] | Ki [3] [nM] | inhibition [1] [%] | Activity [4] [%] | Activity [5] | IC50 [6] [nM]
COc1cc(/C=C2\C(=O)N(C)C(=N)N2C)cc(OC)c1OC.Cl | inactive | ≥ 20 | – | – | – | – | –
COc1cc(/C=C2\C(=O)N=C(N)N2C)cc(OC)c1OC.Cl | inactive | ≥ 20 | – | – | – | – | –
COc1cc(/C=C2\N=C(N)NC2=O)c(OC)cc1Br.Cl | – | ≥ 20 | 19 | 97 | 100 | inactive | 58
COc1cc(/C=C2\N=C(N)NC2=O)cc(OC)c1OC.Cl | inactive | ≥ 20 | – | – | – | – | –

The remaining lines, values ahead:

Activity [1] | solubility kinetic at 2 h [2] [µM] | Ki [3] [nM] | inhibition [1] [%] | Activity [4] [%] | Activity [5] | IC50 [6] [nM] | Compound
– | ≥ 20 | > 3880 | – | – | – | – | COc1ccc(OC)c(/C=C2\C(=O)N=C(N)N2C)c1.Cl
– | ≥ 20 | 233 | 95 | 93 | inactive | 887 | COc1ccc(OC)c(/C=C2\N=C(N)NC2=O)c1.Cl
– | ≥ 20 | – | – | – | – | – | COc1cc(/C=C2\C(=O)N=C(N)N2C)c(OC)cc1Br.Cl
